# ChEMBL document CHEMBL4138282, “An Anti-Inflammatory PPAR-γ Agonist from the Jellyfish-Derived Fungus Penicillium chrysogenum J08NF-4” (J Nat Prod, 2018)
# Activity calls are given as the source filed them. The calls are words filed in the database; no cut-off is given here.
# Legend:
# Type in all cases: cell-based
# [1] = Cytotoxicity against rat Ac2F cells assessed as reduction in cell viability up to 50 uM after 24 hrs by WST assay
# Procedure, shortened: (§1)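 Cells in high-glucose DMEM/10% heat-inactivated FBS with penicillin-streptomycin at 37 °C, 5% CO2; seeded 12 h, then exposed to compound for 24 h. WST reagent 1 h at 37 °C, absorbance at 450 nm.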
# RAW264.7 = assay: Cytotoxicity against mouse RAW264.7 cells assessed as reduction in cell viability up to 50 uM after 24 hrs by WST assay; conditions: raw264.7, 24 h; procedure, shortened: as §1
# [2] = molecular target: T1, Peroxisome proliferator-activated receptor gamma (Homo sapiens) (UniProt P37231); assay: Agonist activity at full length human flag-tagged PPARgamma1 […] expressed in rat Ac2F cells coexpressing PPRE-X3-TK after 6 hrs by one-glo luciferase reporter gene assay
# T1 sequence (whole entry): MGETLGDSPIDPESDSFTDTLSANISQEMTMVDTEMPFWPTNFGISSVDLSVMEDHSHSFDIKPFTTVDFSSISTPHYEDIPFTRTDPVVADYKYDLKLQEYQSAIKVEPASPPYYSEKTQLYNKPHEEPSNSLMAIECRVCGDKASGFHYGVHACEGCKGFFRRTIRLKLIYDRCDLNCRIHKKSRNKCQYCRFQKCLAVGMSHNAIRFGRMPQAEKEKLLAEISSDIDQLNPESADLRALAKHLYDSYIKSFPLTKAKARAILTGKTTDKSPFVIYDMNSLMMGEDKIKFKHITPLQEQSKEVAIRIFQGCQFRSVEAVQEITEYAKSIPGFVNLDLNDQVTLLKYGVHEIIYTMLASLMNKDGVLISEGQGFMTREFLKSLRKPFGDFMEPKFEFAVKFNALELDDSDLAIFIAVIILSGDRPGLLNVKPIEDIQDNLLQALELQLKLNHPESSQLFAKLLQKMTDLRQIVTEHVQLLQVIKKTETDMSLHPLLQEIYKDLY
# Procedure, shortened: (§2)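 Rat Ac2F cells at 70–80% confluence transfected by Lipofectamine 2000 with PPRE-X3-TK-luc (1 μg/well) plus pFlag-PPAR-γ1 or pcDNA3 (0.1 μg/well), 4 h, then 10 h in complete medium. Compound (5, 10, 20 μM) or rosiglitazone 5 μM added for 6 h in serum-free medium; ONE-Glo luminescence as fold of control, n = 3.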
# [3] = molecular target: T1, Peroxisome proliferator-activated receptor gamma (Homo sapiens); assay: Agonist activity at full length human flag-tagged PPARgamma1 […] expressed in rat Ac2F cells coexpressing PPRE-X3-TK at 20 uM after 6 hrs by one-glo luciferase reporter gene assay relative to control; procedure, shortened: as §2
# [4] = molecular target: T2, Peroxisome proliferator-activated receptor gamma (Mus musculus) (UniProt P37238); assay: Agonist activity at PPARgamma in mouse RAW264.7 cells assessed as increase in protein expression level in nuclear fractions at 30 uM after 24 hrs by Western blot assay relative to control
# T2 sequence (whole entry): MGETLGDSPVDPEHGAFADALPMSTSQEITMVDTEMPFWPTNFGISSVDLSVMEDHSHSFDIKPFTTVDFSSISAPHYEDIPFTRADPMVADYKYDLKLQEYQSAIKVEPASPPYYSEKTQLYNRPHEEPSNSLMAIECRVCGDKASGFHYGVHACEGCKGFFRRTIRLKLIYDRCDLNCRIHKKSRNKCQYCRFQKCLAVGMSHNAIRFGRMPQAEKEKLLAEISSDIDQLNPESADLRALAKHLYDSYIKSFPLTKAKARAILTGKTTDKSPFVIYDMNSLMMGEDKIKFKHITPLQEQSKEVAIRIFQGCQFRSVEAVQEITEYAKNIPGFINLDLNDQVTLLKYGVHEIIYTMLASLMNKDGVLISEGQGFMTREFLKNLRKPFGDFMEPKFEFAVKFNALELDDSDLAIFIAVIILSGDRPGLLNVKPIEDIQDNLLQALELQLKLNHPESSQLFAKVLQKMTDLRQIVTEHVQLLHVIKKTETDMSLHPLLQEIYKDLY
# Procedure, shortened: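 Treated RAW 264.7 cells at 10 or 30 μM for 24 h, with rosiglitazone 10 or 30 μM as comparator. Nuclear fractions isolated by NE-PER extraction, protein by BCA, PPAR-γ by Western blot normalized to nuclear TFIIB; three independent experiments.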
# [5] = molecular target: T2, Peroxisome proliferator-activated receptor gamma (Mus musculus); assay: Agonist activity at PPARgamma in LPS-stimulated mouse RAW264.7 cells assessed as inhibition of NF-kappaB p65 phosphorylation pretreated with compound for 1 hr followed by LPS stimulation for 30 mins by Western blot assay
# Procedure, shortened: (§3)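 For the antagonist arm, GW9662 (10 μM) was added 1 h before. Phospho-p65 read by Western blot on 10% SDS-PAGE, β-actin reference; three independent experiments.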
# [6] = molecular target: T2, Peroxisome proliferator-activated receptor gamma (Mus musculus); assay: Agonist activity at PPARgamma in LPS-stimulated mouse RAW264.7 cells assessed as inhibition of NF-kappaB p65 phosphorylation at 30 uM pretreated with compound for 1 hr followed by LPS stimulation for 30 mins by Western blot assay relative to control; procedure, shortened: as §3
# [7] = molecular target: T2, Peroxisome proliferator-activated receptor gamma (Mus musculus); assay: Agonist activity at PPARgamma in LPS-stimulated mouse RAW264.7 cells assessed as inhibition of NF-kappaB p65 phosphorylation at 30 uM pretreated with compound for 1 hr followed by LPS stimulation for 30 mins in presence of PPARgamma antagonist GW9662 by Western blot assay; procedure, shortened: as §3
# [8] = molecular target: T2, Peroxisome proliferator-activated receptor gamma (Mus musculus); assay: Agonist activity at PPARgamma in LPS-stimulated mouse RAW264.7 cells assessed as inhibition of NF-kappaB signaling by measuring reduction in iNOS mRNA level pretreated with compound for 1 hr followed by LPS stimulation for 6 hrs by RT-PCR analysis
# Procedure, shortened: (§4)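 Trizol RNA, M-MLV cDNA, 27-cycle PCR, agarose gel with ethidium bromide stain; GAPDH as internal control. Three independent experiments.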
# [9] = molecular target: T2, Peroxisome proliferator-activated receptor gamma (Mus musculus); assay: Agonist activity at PPARgamma in LPS-stimulated mouse RAW264.7 cells assessed as inhibition of NF-kappaB signaling by measuring reduction in COX2 mRNA level pretreated with compound for 1 hr followed by LPS stimulation for 6 hrs by RT-PCR analysis; procedure, shortened: as §4
# [10] = molecular target: T2, Peroxisome proliferator-activated receptor gamma (Mus musculus); assay: Agonist activity at PPARgamma in LPS-stimulated mouse RAW264.7 cells assessed as inhibition of NF-kappaB signaling by measuring reduction in TNFalpha mRNA level pretreated with compound for 1 hr followed by LPS stimulation for 6 hrs by RT-PCR analysis; procedure, shortened: as §4
# [11] = molecular target: T2, Peroxisome proliferator-activated receptor gamma (Mus musculus); assay: Agonist activity at PPARgamma in LPS-stimulated mouse RAW264.7 cells assessed as inhibition of NF-kappaB signaling by measuring reduction in IL-1beta mRNA level pretreated with compound for 1 hr followed by LPS stimulation for 6 hrs by RT-PCR analysis; procedure, shortened: as §4
# [12] = molecular target: T2, Peroxisome proliferator-activated receptor gamma (Mus musculus); assay: Agonist activity at PPARgamma in LPS-stimulated mouse RAW264.7 cells assessed as inhibition of NF-kappaB signaling by measuring reduction in IL-6 mRNA level pretreated with compound for 1 hr followed by LPS stimulation for 6 hrs by RT-PCR analysis; procedure, shortened: as §4
# [13] = molecular target: T2, Peroxisome proliferator-activated receptor gamma (Mus musculus); assay: Agonist activity at PPARgamma in LPS-stimulated mouse RAW264.7 cells assessed as inhibition of NF-kappaB signaling by measuring reduction in iNOS mRNA level at 50 uM pretreated with compound for 1 hr followed by LPS stimulation for 6 hrs by RT-PCR analysis relative to control; procedure, shortened: as §4
# [14] = molecular target: T2, Peroxisome proliferator-activated receptor gamma (Mus musculus); assay: Agonist activity at PPARgamma in LPS-stimulated mouse RAW264.7 cells assessed as inhibition of NF-kappaB signaling by measuring reduction in COX2 mRNA level at 50 uM pretreated with compound for 1 hr followed by LPS stimulation for 6 hrs by RT-PCR analysis relative to control; procedure, shortened: as §4
# [15] = molecular target: T2, Peroxisome proliferator-activated receptor gamma (Mus musculus); assay: Agonist activity at PPARgamma in LPS-stimulated mouse RAW264.7 cells assessed as inhibition of NF-kappaB signaling by measuring reduction in TNFalpha mRNA level at 50 uM pretreated with compound for 1 hr followed by LPS stimulation for 6 hrs by RT-PCR analysis relative to control; procedure, shortened: as §4
# [16] = molecular target: T2, Peroxisome proliferator-activated receptor gamma (Mus musculus); assay: Agonist activity at PPARgamma in LPS-stimulated mouse RAW264.7 cells assessed as inhibition of NF-kappaB signaling by measuring reduction in IL-1beta mRNA level at 50 uM pretreated with compound for 1 hr followed by LPS stimulation for 6 hrs by RT-PCR analysis relative to control; procedure, shortened: as §4
# [17] = molecular target: T2, Peroxisome proliferator-activated receptor gamma (Mus musculus); assay: Agonist activity at PPARgamma in LPS-stimulated mouse RAW264.7 cells assessed as inhibition of NF-kappaB signaling by measuring reduction in IL-6 mRNA level at 50 uM pretreated with compound for 1 hr followed by LPS stimulation for 6 hrs by RT-PCR analysis relative to control; procedure, shortened: as §4
# [18] = molecular target: T2, Peroxisome proliferator-activated receptor gamma (Mus musculus); assay: Agonist activity at PPARgamma in LPS-stimulated mouse RAW264.7 cells assessed as inhibition of NF-kappaB signaling by measuring reduction in iNOS protein level pretreated with compound for 1 hr followed by LPS stimulation measured after 24 hrs by Western blot analysis
# [19] = molecular target: T2, Peroxisome proliferator-activated receptor gamma (Mus musculus); assay: Agonist activity at PPARgamma in LPS-stimulated mouse RAW264.7 cells assessed as inhibition of NF-kappaB signaling by measuring reduction in COX2 protein level pretreated with compound for 1 hr followed by LPS stimulation measured after 24 hrs by Western blot analysis
# [20] = molecular target: T2, Peroxisome proliferator-activated receptor gamma (Mus musculus); assay: Agonist activity at PPARgamma in LPS-stimulated mouse RAW264.7 cells assessed as inhibition of NF-kappaB signaling by measuring reduction in NO production pretreated with compound for 1 hr followed by LPS stimulation measured after 24 hrs by Griess assay
# Procedure, shortened: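 Supernatant mixed 1:1 with Griess reagent, 20 min at 37 °C in the dark, A520; nitrite quantified against 0–100 μM sodium nitrite standards.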
# [21] = molecular target: T2, Peroxisome proliferator-activated receptor gamma (Mus musculus); assay: Agonist activity at PPARgamma in LPS-stimulated mouse RAW264.7 cells assessed as inhibition of NF-kappaB signaling by measuring reduction in IL-1beta production pretreated with compound for 1 hr followed by LPS stimulation measured after 24 hrs by ELISA
# [22] = molecular target: T2, Peroxisome proliferator-activated receptor gamma (Mus musculus); assay: Agonist activity at PPARgamma in LPS-stimulated mouse RAW264.7 cells assessed as inhibition of NF-kappaB signaling by measuring reduction in IL-6 production pretreated with compound for 1 hr followed by LPS stimulation measured after 24 hrs by ELISA
# [23] = molecular target: T2, Peroxisome proliferator-activated receptor gamma (Mus musculus); assay: Agonist activity at PPARgamma in LPS-stimulated mouse RAW264.7 cells assessed as inhibition of NF-kappaB signaling by measuring reduction in TNFalpha production pretreated with compound for 1 hr followed by LPS stimulation measured after 3 hrs by ELISA
compound,measurement,setting,value
COC(=O)CC/C(C)=C/CC/C(C)=C/Cc1cc(O)c(C)cc1O,Activity,[1],Non-Toxic
same,Activity,RAW264.7,Non-Toxic
same,Activity,[2],Dose-dependent effect
same,fold change (FC),[3],3
same,fold change (FC),[4],1.8
same,inhibition,[5],Dose-dependent effect
same,fold change (FC),[6],2.8
same,inhibition,[7],inactive
same,inhibition,[8],Dose-dependent effect
same,inhibition,[9],Dose-dependent effect
same,inhibition,[10],Dose-dependent effect
same,inhibition,[11],Dose-dependent effect
same,inhibition,[12],Dose-dependent effect
same,fold change (FC),[13],5
same,fold change (FC),[14],2
same,fold change (FC),[15],2
same,fold change (FC),[16],2.5
same,fold change (FC),[17],5
same,inhibition,[18],Dose-dependent effect
same,inhibition,[19],Dose-dependent effect
same,inhibition,[20],Dose-dependent effect
same,inhibition,[21],Dose-dependent effect
same,inhibition,[22],Dose-dependent effect
same,inhibition,[23],Dose-dependent effect
CN(CCOc1ccc(CC2SC(=O)NC2=O)cc1)c1ccccn1 (stereo not given),fold change (FC),[4],2.3
